According to ChEMBL document CHEMBL1125259, “Lipophilic glycosyl phosphotriester derivatives of AZT: synthesis, NMR transmembrane transport study, and antiviral activity” (1991):

How the values were obtained:
[1] = biological target: Human immunodeficiency virus type 1 reverse transcriptase (Human immunodeficiency virus 1) (UniProt Q72547); experiment: Percent inhibition measured as the production of HIV reverse transcriptase (RT) in culture supernatant of monocytic U937 on at 14 days at a concentration 5 uM; assay type: functional
Outline: (§1)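 U937 cells in RPMI 1640 with 5% heat-inactivated FCS, penicillin, streptomycin and polybrene (2 μg/mL), 37 °C, 5% CO2. Infected with HIV-1 LAV-Bru; compounds diluted in PBS. 50 μL supernatant aliquots were assayed for RT: 1 h, 37 °C, pH 7.8, Mg2+, poly(rA)-oligo(dT), [3H]dTTP, TCA-pyrophosphate stop, filter counting. % inhibition = 100 − 100 × (treated cpm / virus-control cpm).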

[2] = biological target: Human immunodeficiency virus type 1 reverse transcriptase (Human immunodeficiency virus 1) (UniProt Q72547); experiment: Compound ability to inhibit the production of HIV reverse transcriptase (RT) in culture supernatant of CEM-CL13 on at 15 days at a concentration 5 uM; assay type: functional
Outline: (§2)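 CEM-C113 cells in RPMI 1640 with 5% heat-inactivated FCS and polybrene (2 µg/mL) were plated at 1×10^5 cells/mL with compound in PBS, in triplicate, and infected with HIV-1 LAV-Bru. From day 7, every 3–4 days, fresh medium with or without drug was added and 50 µL supernatant was taken for RT microassay. The RT microassay used poly(rA)-oligo(dT) and (methyl-³H)dTTP for 1 h at 37 °C, with TCA precipitation, read as cpm/50 µL.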

CCRF-CEM [3] = experiment: Concentration that reduced by 50% the HIV induced CPE (cytopathic effect) on day 22.; assay type: functional; conditions: Homo sapiens, 528 h, read-out: ED50 (the source's name)
Outline: (§3)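 CEM-C113 cells (1×10^5 cells/mL) were infected with HIV-1 LAV-Bru or mock-infected, with compound dilutions in triplicate, for at least 7 days. Medium with or without drug was renewed every 3–4 days for longer runs. MTT absorbance was read at 540 nm. CD50 = 50% reduction of mock-infected absorbance; ED50 = dose giving 50% protection from CPE. Values are averages of at least two experiments.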

CCRF-CEM [4] = experiment: Concentration required to reduce the viability of uninfected cells (CEM-CL13) by 50% on day 22.; assay type: functional; conditions: Homo sapiens, 528 h, read-out: CD50 (the source's name); outline: as §3
[5] = biological target: Human immunodeficiency virus type 1 reverse transcriptase (Human immunodeficiency virus 1) (UniProt Q72547); experiment: Percent inhibition measured as the production of HIV reverse transcriptase (RT) in culture supernatant of monocytic U937 on at 7 days at a concentration 5 uM; assay type: functional; outline: as §1
[6] = biological target: Human immunodeficiency virus type 1 reverse transcriptase (Human immunodeficiency virus 1) (UniProt Q72547); experiment: Compounds were evaluated for anti-RT activity at 9 days of culture; assay type: functional
Outline: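 HIV-1 (12 500 CCID50) was preincubated with compound at 25 µM final for 60 min at 37 °C, pelleted by ultracentrifugation and resuspended. RT was measured at once with poly(rA)-oligo(dT) and ³H-dTTP (1 h, 37 °C, cpm). Treated virus was then put on CEM-C113 cells for 60 min and replaced with compound-free medium. Supernatant RT was read at days 7 and 9.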

[7] = biological target: Human immunodeficiency virus type 1 reverse transcriptase (Human immunodeficiency virus 1) (UniProt Q72547); conditions: at 25 µM
CCRF-CEM [8] = experiment: Concentration that reduced by 50% the HIV induced CPE (cytopathic effect) on day 19.; assay type: functional; conditions: Homo sapiens, 456 h, read-out: ED50 (the source's name); outline: as §3
[9] = biological target: Human immunodeficiency virus type 1 reverse transcriptase (Human immunodeficiency virus 1) (UniProt Q72547); experiment: Compound ability to inhibit the production of HIV reverse transcriptase (RT) in culture supernatant of CEM-CL13 on at 7 days at a concentration 5 uM; assay type: functional; outline: as §2
[10] = biological target: Human immunodeficiency virus type 1 reverse transcriptase (Human immunodeficiency virus 1) (UniProt Q72547); experiment: Compound ability to inhibit the production of HIV reverse transcriptase (RT) in culture supernatant of CEM-CL13 on at 26 days at a concentration 5 uM; assay type: functional; outline: as §2
CCRF-CEM [11] = experiment: Concentration required to reduce the viability of uninfected cells (CEM-CL13) by 50% on day 11.; assay type: functional; conditions: Homo sapiens, 264 h, read-out: CD50 (the source's name); outline: as §3
[12] = biological target: Human immunodeficiency virus type 1 reverse transcriptase (Human immunodeficiency virus 1) (UniProt Q72547); experiment: Compound ability to inhibit the production of HIV reverse transcriptase (RT) in culture supernatant of CEM-CL13 on at 7 days at a concentration 0.2 uM; assay type: functional; outline: as §2
[13] = biological target: Human immunodeficiency virus type 1 reverse transcriptase (Human immunodeficiency virus 1) (UniProt Q72547); experiment: Compound ability to inhibit the production of HIV reverse transcriptase (RT) in preinfected PBL (peripheral blood lymphocytes) at 21 days at a concentration 1 uM; assay type: functional
Outline: (§4)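 PBL were infected with HIV-1 for 1 h at 37 °C, washed twice, and resuspended in complete medium with 10% interleukin-2 and anti-human α-interferon (1000 units/mL). Cells were plated at 1×10^6 cells/well with or without compound. At each time point, 50 µL supernatant was taken for RT assay ([³H]dTTP incorporation, cpm).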

[14] = biological target: Human immunodeficiency virus type 1 reverse transcriptase (Human immunodeficiency virus 1) (UniProt Q72547); experiment: Compound ability to inhibit the production of HIV reverse transcriptase (RT) in culture supernatant of monocytic U937 on at 14 days at a concentration 5 uM; assay type: functional
Outline: (§5)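 HIV-1-infected monocytic U937 cultures were kept up to 14 days with compound. Supernatant RT activity was measured as for CEM-C113, as [³H] cpm/50 µL. % inhibition = 100 − 100 × (cpm of treated samples / cpm of control virus).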

[15] = biological target: Human immunodeficiency virus type 1 reverse transcriptase (Human immunodeficiency virus 1) (UniProt Q72547); experiment: Compound ability to inhibit the production of HIV reverse transcriptase (RT) in culture supernatant of monocytic U937 on at 11 days at a concentration 5 uM; assay type: functional; outline: as §5
[16] = biological target: Human immunodeficiency virus type 1 reverse transcriptase (Human immunodeficiency virus 1) (UniProt Q72547); experiment: Compound ability to inhibit the production of HIV reverse transcriptase (RT) in culture supernatant of CEM-CL13 on at 22 days at a concentration 0.2 uM; assay type: functional; outline: as §2
[17] = biological target: Human immunodeficiency virus type 1 reverse transcriptase (Human immunodeficiency virus 1) (UniProt Q72547); experiment: Compounds were evaluated for anti-RT activity by MTT dose and %protection was reported at 7 days of culture; assay type: functional
Outline: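 HIV-1 was preincubated with compound at 25 µM for 60 min at 37 °C, pelleted, and added to CEM-C113 cells (1×10^5 cells/mL) for 60 min at 37 °C. Medium was then replaced without compound. At days 7 and 9, viability was read by MTT assay on 100 µL of cell suspension.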

[18] = biological target: Human immunodeficiency virus type 1 reverse transcriptase (Human immunodeficiency virus 1) (UniProt Q72547); experiment: Compound ability to inhibit the production of HIV reverse transcriptase (RT) in preinfected PBL (peripheral blood lymphocytes) at 14 days at a concentration 5 uM; assay type: functional; outline: as §4
[19] = biological target: Human immunodeficiency virus type 1 reverse transcriptase (Human immunodeficiency virus 1) (UniProt Q72547); experiment: Percent inhibition measured as the production of HIV reverse transcriptase (RT) in culture supernatant of monocytic U937 on at 14 days at a concentration 1 uM; assay type: functional; outline: as §1
[20] = biological target: Human immunodeficiency virus type 1 reverse transcriptase (Human immunodeficiency virus 1) (UniProt Q72547); experiment: Compound ability to inhibit the production of HIV reverse transcriptase (RT) in culture supernatant of monocytic U937 on at 7 days at a concentration 0.2 uM; assay type: functional
Outline: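 HIV-1 LAV-Bru-infected U937 cultures run in complete RPMI 1640 (5% FCS, polybrene 2 µg/mL) at 37 °C with compound in triplicate. Culture supernatant (50 µL) sampled from day 7 for RT microassay: poly(rA)-oligo(dT), (methyl-3H)dTTP, Mg2+, pH 7.8, 1 h at 37 °C, TCA precipitation onto filters. Read as cpm/50 µL; % inhibition = 100 − 100 × treated/virus-control cpm.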

[21] = biological target: Human immunodeficiency virus type 1 reverse transcriptase (Human immunodeficiency virus 1) (UniProt Q72547); experiment: Compound ability to inhibit the production of HIV reverse transcriptase (RT) in culture supernatant of CEM-CL13 on at 7 days at a concentration 1 uM; assay type: functional; outline: as §2
[22] = biological target: Human immunodeficiency virus type 1 reverse transcriptase (Human immunodeficiency virus 1) (UniProt Q72547); experiment: Compound ability to inhibit the production of HIV reverse transcriptase (RT) in culture supernatant of CEM-CL13 on at 22 days at a concentration 1 uM; assay type: functional; outline: as §2

Structure (SMILES) | EC50 (CCRF-CEM [3]) | CC50 (CCRF-CEM [4]) | Activity (c.p.m. 50ul-1) [6] | EC50 (CCRF-CEM [8]) | CC50 (CCRF-CEM [11]) | Activity (c.p.m. 50ul-1) [12] | Activity (c.p.m. 50ul-1) [13] | Activity (c.p.m. 50ul-1) [16] | Protection [17] | Activity (c.p.m. 50ul-1) [18] | inhibition [19] | Activity (c.p.m. 50ul-1) [20] | Activity (c.p.m. 50ul-1) [21] | Activity (c.p.m. 50ul-1) [22] | other results
Cc1cn([C@H]2C[C@H](N=[N+]=[N-])[C@@H](COP(=O)(O)OC[C@H]3OC(O)[C@@H](O)[C@@H](O)[C@@H]3O)O2)c(=O)[nH]c1=O (stereo partly drawn) | 0.6 µM | 24 µM | 34000 | 0.2 µM | 28 µM | 3400 | 33100 | 27000 | 38% | 4130 | 0% | – | – | – | inhibition [1]: 0%; Activity (c.p.m. 50ul-1) [2]: 1300; inhibition [5]: 46%; inhibition [7]: 86%; Activity (c.p.m. 50ul-1) [9]: 1500; Activity (c.p.m. 50ul-1) [10]: 103000; Activity (c.p.m. 50ul-1) [14]: 24000; Activity (c.p.m. 50ul-1) [15]: 193000
CCCCCCCCCCCCCCCCOP(=O)(OC[C@H]1OC(O)[C@@H](O)[C@@H](O)[C@@H]1O)OC[C@H]1OC(n2cc(C)c(=O)[nH]c2=O)C[C@@H]1N=[N+]=[N-] (stereo partly drawn) | 0.4 µM | 2.5 µM | 10000 | 0.5 µM | 2.6 µM | 4000 | – | 24000 | 68% | 58300 | 0% | 251000 | 2000 | 3900 | –
CCCCCCCCCCCCCCCCOP(=O)(OCCO[C@H]1O[C@H](CO)[C@@H](O)[C@H](O)[C@@H]1O)OCC1OC(n2cc(C)c(=O)[nH]c2=O)CC1N=[N+]=[N-] (stereo partly drawn) | 1.3 µM | 3.4 µM | 44000 | 1.7 µM | 28 µM | 3900 | – | 52000 | 21% | – | 0% | 343000 | 6000 | 48000 | –
CCCCCCCCCCCCCCCCOP(=O)(OC[C@H]1OC(O)[C@H](O)[C@@H](O)[C@@H]1O)OC[C@H]1OC(n2cc(C)c(=O)[nH]c2=O)C[C@@H]1N=[N+]=[N-] (stereo partly drawn) | 0.8 µM | 3.2 µM | 13000 | 1.5 µM | 3 µM | 4500 | 71100 | 45000 | 81% | 157000 | 79% | 237000 | 2600 | 33000 | –
